We go through 72 molecules from ChEMBL document CHEMBL4513216, “Probing the Open Global Health Chemical Diversity Library for Multistage-Active Starting Points for Next-Generation Antimalarials” (ACS Infect Dis, 2020).

This series can be described thus: Toxicity liver stage against HepG2, at 10uM. Type of series: cell-based. Set-up: test concentration 10 uM, cell line HepG2-A16-CD81EGFP. The note with it: human, HepG2-A16-CD81EGFP cells; read-out: INHIBITION
The gist of the method:
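Uninfected HepG2-A16-CD81EGFP cells, 3 × 10^3 per well, 1536-well, plated on prespotted compound at 10 μM final, parasite-free screening media added to match infected plates; puromycin 10 μM positive, DMSO 0.5% negative; run in parallel with 48 h PbLuc assay at 37 °C, 5% CO2; viability by CellTiter-Glo luminescence, normalized to controls.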
On to `O=C(c1cnc(-c2noc3cc(N4CCCC4)ccc23)s1)N1CCCC1`, for which the cytotoxicity at 10 µM was -3.83%.

`CNC(=O)N1CC[C@@H]2CN(CCc3cccc(OC)c3)S(=O)(=O)[C@@H]2CC1`: the cytotoxicity at 10 µM is -1.46%.

Take `COCCN1C2(CCN(C(=O)c3cccs3)C2)c2ccccc2S1(=O)=O` (configuration not stated): the cytotoxicity at 10 µM is -131%.

Take `CCn1ncc2c(C(F)F)cc(-c3ccn(C)n3)nc21`: the cytotoxicity at 10 µM is -1.21%.

Consider `Cc1cc(NC(=O)CN2CCN(C3CCCC3)C(=O)C2)nn1C`, for which the cytotoxicity at 10 µM stood at 0.825%.

Take `Nc1nc(N)c2c(n1)OC1(COCCN(Cc3nccs3)C1)C2` (configuration not stated): the cytotoxicity at 10 µM is -0.56%.

In the case of `CC1CCN(Cc2c(C(C)C)[nH]c3ncccc23)CC1`, the cytotoxicity at 10 µM was -6.43%.

For the molecule `CCN(CC)C(=O)CN1CCC(c2nc(C)c3c(n2)N(C)CCC3)CC1`, the cytotoxicity at 10 µM stood at 4.14%.

For the molecule `CC(C)OCC(=O)N1CCC(c2ncncc2-c2ccnc(N)c2)C1` (configuration not stated), the cytotoxicity at 10 µM was -2.44%.

For the molecule `Clc1ccc(CN(CCN2CCOCC2)Cc2cccnc2)cc1Cl`, the cytotoxicity at 10 µM was -9.96%.

For `Cn1cc(NCCOc2ccc(F)cc2)cn1`, the cytotoxicity at 10 µM is -1.51%.

Take `CC(C)(C)SCC(=O)Nc1cc(-n2nnnc2C2CC2)ccc1F`: the cytotoxicity at 10 µM is -12%.

For `CN1CCN(C2CCN(Cc3noc(-c4ccccc4)n3)CC2)C1=O`, the cytotoxicity at 10 µM came to 9.5%.

In the case of `CC(C)C(N)C1=NC(=C2N=CN=N2)NO1` (configuration not stated), the cytotoxicity at 10 µM was 8.86%.

For `CCOCCC(=O)N1CCCC(c2cc(C(F)(F)F)[nH]n2)C1` (configuration not stated), the cytotoxicity at 10 µM was -0.819%.

Consider `Cc1nc(C(=O)N2CCCC(c3nc(C(C)C)cs3)C2)c[nH]1` (configuration not stated), for which the cytotoxicity at 10 µM is -41.7%.

Take `Cc1ccc(NC(=O)N(C)C)c(C(=O)OCC(=O)NC(C)C(C)C)c1` (configuration not stated): the cytotoxicity at 10 µM is -14.9%.

As to `Cc1noc(C)c1CNC(=O)Nc1ccc(N2CCSCC2)cc1`, the cytotoxicity at 10 µM is -1.61%.

For `N#CC1(NC(=O)c2ccc(F)cc2OC(F)F)CCOCC1`, the cytotoxicity at 10 µM is 2.24%.

For `CCOC(=O)C(C)NC(=O)CCc1ccc(F)cc1` (configuration not stated), the cytotoxicity at 10 µM was -9.92%.

For `COCCN(C)CC1CCCN1S(=O)(=O)c1cc(C)oc1C` (configuration not stated), the cytotoxicity at 10 µM was determined as 0.729%.

`COc1cc(CNc2nc(N3CCOCC3)ns2)cc(OC)c1OC`: the cytotoxicity at 10 µM was -5.23%.

Consider `COc1ccc(CC(=O)N2CCC(c3nncn3C)CC2)cc1F`, for which the cytotoxicity at 10 µM was found to be 2.01%.

Consider `CN(CC(=O)Nc1ccccc1C(=O)NC1CC1)Cc1ccccc1Cl`, for which the cytotoxicity at 10 µM was -8.18%.

Regarding `Cc1cccc(NC(=O)CN(C)C(=O)c2ccc(-n3cccc3)nc2)n1`, the cytotoxicity at 10 µM was -4.4%.

For `COc1c(C2CCCN2CC(=O)N2CCCCC2)c(C)nn1C` (configuration not stated), the cytotoxicity at 10 µM was 0.113%.

Regarding `COC(=O)N1CCC(Nc2ccc(Cl)c(C#N)n2)CC1`, the cytotoxicity at 10 µM is 1.96%.

Take `O=C(NCCn1ccnc1)C1(c2ccc3c(c2)OCCO3)CCCC1`: the cytotoxicity at 10 µM is -4.38%.

As to `Cc1cc(C)n(-c2cncc(N3CCC(C(=O)N(C)C)CC3)n2)n1`, the cytotoxicity at 10 µM is -16%.

Regarding `CCOC(=O)COc1cccc(NC(=O)C2COCCO2)c1` (configuration not stated), the cytotoxicity at 10 µM stood at 7.01%.

With `c1cc(C2CCN(Cc3nc(-c4ccsc4)no3)CC2)[nH]n1`, the cytotoxicity at 10 µM was found to be 8.44%.

Take `Cc1c(C(C)NC(=O)C2CCCCC2)cnn1C` (configuration not stated): the cytotoxicity at 10 µM is -4.79%.

Take `O=C(NCc1cccnc1)NCC(O)c1cccc(C(F)(F)F)c1` (configuration not stated): the cytotoxicity at 10 µM is -2.64%.

Take `Cn1cnnc1-c1ccnc(NCc2ccc(Br)cc2)c1`: the cytotoxicity at 10 µM amounted to 2.87%.

As to `CC(CNC(=O)c1nc(N2CCOCC2)ncc1Cl)c1ccccc1` (configuration not stated), the cytotoxicity at 10 µM was 0.666%.

For the molecule `NC(=O)c1cccc(OCCC(=O)NC2CCc3c(F)cccc32)c1` (configuration not stated), the cytotoxicity at 10 µM turned out to be 9.86%.

Take `O=C(c1coc2ccccc12)N1CCCC1`: the cytotoxicity at 10 µM is -1.15%.

Take `CCN(CC(=O)Nc1c(C)nn(C)c1C)CC(O)c1ccc(C)cc1` (configuration not stated): the cytotoxicity at 10 µM was -8.14%.

`CC(C)(O)CNC(=O)c1sccc1Br`: the cytotoxicity at 10 µM was -5.58%.

As to `CN1CC(C(=O)NC2(c3ccc(Cl)cc3)CCOCC2)CC1=O` (configuration not stated), the cytotoxicity at 10 µM worked out at 13.8%.

For the molecule `Cc1nccc(CNC(=O)NCC(C)Oc2ccccc2F)n1` (configuration not stated), the cytotoxicity at 10 µM is -13.2%.

For `Cc1noc(C)c1CN(C)C(=O)COc1cccc(C#N)c1`, the cytotoxicity at 10 µM worked out at 5.3%.

On to `Cc1ccc(C)c(CS(=O)(=O)CC(=O)NC(C)c2ccc(F)cc2F)c1` (configuration not stated), for which the cytotoxicity at 10 µM turned out to be 9.71%.

For the molecule `O=C(c1c(O)cnc2ccccc12)N1CCCSCC1`, the cytotoxicity at 10 µM was -9.7%.

For the molecule `CCNC(=O)CCC(=O)Nc1nc(C)c(Cc2ccc(F)cc2)s1`, the cytotoxicity at 10 µM was found to be 6.68%.

Turning to `CC(C)c1nncn1CCNC(=O)c1ccc(Cl)cc1O`, the cytotoxicity at 10 µM is -5.01%.

For `O=C(NCC[S+]([O-])c1ccccc1)NCC(F)(F)F` (configuration not stated), the cytotoxicity at 10 µM was -1.09%.

As for `COc1ncccc1CN1CCn2c(Cn3cncn3)cnc2C1`, the cytotoxicity at 10 µM was -3.17%.

Turning to `Cc1cc2[nH]c(CN3CCCCC3c3cccc(F)c3)cc(=O)n2n1` (configuration not stated), the cytotoxicity at 10 µM was 1.29%.

Regarding `Cc1csc(CNc2nc3c(s2)c(C)nn3C)n1`, the cytotoxicity at 10 µM is -109%.

As for `CN(Cc1nc(COc2ccccc2)no1)CC1Cc2ccccc2O1` (configuration not stated), the cytotoxicity at 10 µM was -4.4%.

As to `CCOCc1nc2c(c(NC(COC)c3ccccn3)n1)CCNCC2` (configuration not stated), the cytotoxicity at 10 µM was -3.21%.

On to `NCC1Cc2cc(-c3cnccn3)cc(Cl)c2O1` (configuration not stated), for which the cytotoxicity at 10 µM came out at 6.82%.

In the case of `NC(=O)CN1CCCC(C(=O)N2CCC(O)(Cc3ccccc3)CC2)C1` (configuration not stated), the cytotoxicity at 10 µM is -7.36%.

Take `Cc1cc(NC2CCN(c3ccc(F)cc3)CC2)n2nc(C)cc2n1`: the cytotoxicity at 10 µM was -0.527%.

As for `Cc1ccc(CN2CCN(c3ncccc3Cl)CC2CCO)cc1` (configuration not stated), the cytotoxicity at 10 µM was -1.04%.

As for `CCc1cc(NC2CCN(Cc3ccccc3F)CC2)n2nccc2n1`, the cytotoxicity at 10 µM was -6%.

Consider `CCC[C@@H]1CN(C(=O)c2ccccc2-c2ncc[nH]2)C[C@H]1N(C)C`, for which the cytotoxicity at 10 µM was -3.17%.

Turning to `CN(CC1CCCCO1)c1nncc(-c2cccc(F)c2)n1` (configuration not stated), the cytotoxicity at 10 µM worked out at 8.01%.

For `Cc1cccc(=O)n1CCCNc1nc(N(C)C)nc2c1CCNCC2`, the cytotoxicity at 10 µM was -10.2%.

Consider `O=C(c1ccc2sccc2c1)N1CCC(C(=O)O)(n2ccnc2)CC1`, for which the cytotoxicity at 10 µM amounted to 2.69%.

In the case of `COc1ccc(C(=O)NCc2cc(N3CCOCC3)ncn2)o1`, the cytotoxicity at 10 µM came out at 4.39%.

In the case of `CC(C)n1cnnc1CN(C)CC1CCCNC1` (configuration not stated), the cytotoxicity at 10 µM stood at 3.05%.

On to `CCC(C(=O)NCc1nc(C)cc(C(F)(F)F)n1)n1cccn1` (configuration not stated), for which the cytotoxicity at 10 µM was -17.1%.

As to `CCN(CC)Cc1cc(C(=O)N2CCC3(CCN(C)CC3)C2)c(C)o1`, the cytotoxicity at 10 µM was determined as 4.92%.

In the case of `CCN1CCN(C(=O)c2cnc(Cc3c(Cl)cccc3Cl)nc2O)CC1`, the cytotoxicity at 10 µM amounted to 2.57%.

For `CCN(Cc1cc(-c2ccccn2)no1)C1CCS(=O)(=O)C1` (configuration not stated), the cytotoxicity at 10 µM was -14.9%.

Turning to `CCc1cn[nH]c1C1CCCN(C(=O)c2noc(C)c2COC)C1` (configuration not stated), the cytotoxicity at 10 µM was -1.67%.

`CCN(Cc1ccc2c(c1)OCCO2)C(=O)NCCc1cnn(C)c1`: the cytotoxicity at 10 µM was -3.72%.

In the case of `Cc1nnc(CN2CCCC(c3cc(C(N)=O)[nH]n3)C2)o1` (configuration not stated), the cytotoxicity at 10 µM is -7.32%.

For the molecule `CC(C)C(C)NC(=O)c1ncn2c1CN(C)S(=O)(=O)c1ccccc1-2` (configuration not stated), the cytotoxicity at 10 µM is -132%.

As to `CN(C)C(=O)Cn1c2c(ccc1=O)CC(NCc1ccoc1)CC2` (configuration not stated), the cytotoxicity at 10 µM amounted to 16.5%.
